Results as given in ChEMBL document CHEMBL5055631, “Antitumor properties of novel sesquiterpene lactone analogs as NFκB inhibitors that bind to the IKKβ ubiquitin-like domain (ULD)” (Eur J Med Chem, 2021).

Assays:
Format in all cases: functional
CCRF-CEM = test: Anticancer activity against human CCRF-CEM cells assessed as cell growth inhibition incubated for 48 hrs by sulforhodamine B assay
RPMI-8226 = test: Anticancer activity against human RPMI-8226 cells assessed as cell growth inhibition incubated for 48 hrs by SRB method
SR = test: Anticancer activity against human SR cells assessed as cell growth inhibition incubated for 48 hrs by SRB method
Summary of the method: (§1)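 NCI-60 panel (DTP). Cells in RPMI 1640 with 5% FBS, 2 mM L-glutamine, seeded at 5,000–40,000 per well by doubling time and preincubated 24 h at 37 °C, 5% CO2. Time-zero plates TCA-fixed. DMSO stocks diluted in medium with gentamicin, tested at 100 μM, 10 μM, 1 μM, 0.1 μM and 10 nM for 48 h. Cells fixed with cold TCA, stained with SRB, absorbance read at 515 nm.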

A549 = test: Anticancer activity against human A549 cells assessed as cell growth inhibition incubated for 48 hrs by SRB method; summary of the method: as §1
EKVX = test: Anticancer activity against human EKVX cells assessed as cell growth inhibition incubated for 48 hrs by SRB method; summary of the method: as §1
HOP-62 = test: Anticancer activity against human HOP-62 cells assessed as cell growth inhibition incubated for 48 hrs by SRB method; summary of the method: as §1
MOLT-4 = test: Anticancer activity against human MOLT-4 assessed as cell growth inhibition incubated for 48 hrs by SRB method
HOP-92 = test: Anticancer activity against human HOP-92 cells assessed as cell growth inhibition incubated for 48 hrs by SRB method
K562 = test: Anticancer activity against human K562 cells assessed as cell growth inhibition incubated for 48 hrs by SRB method
HL-60(TB) = test: Anticancer activity against human HL-60(TB) cells assessed as cell growth inhibition incubated for 48 hrs by SRB method
NCI-H226 = test: Anticancer activity against human NCI-H226 cells assessed as cell growth inhibition incubated for 48 hrs by SRB method; summary of the method: as §1
NCI-H23 = test: Anticancer activity against human NCI-H23 cells assessed as cell growth inhibition incubated for 48 hrs by SRB method; summary of the method: as §1
NCI-H460 = test: Anticancer activity against human NCI-H460 cells assessed as cell growth inhibition incubated for 48 hrs by SRB method; summary of the method: as §1
NCI-H522 = test: Anticancer activity against human NCI-H522 cells assessed as cell growth inhibition incubated for 48 hrs by SRB method
COLO 205 = test: Anticancer activity against human COLO 205 cells assessed as cell growth inhibition incubated for 48 hrs by SRB method
HCC 2998 = test: Anticancer activity against human HCC 2998 cells assessed as cell growth inhibition incubated for 48 hrs by SRB method; summary of the method: as §1
HCT-116 = test: Anticancer activity against human HCT-116 cells assessed as cell growth inhibition incubated for 48 hrs by SRB method; summary of the method: as §1
HCT-15 = test: Anticancer activity against human HCT-15 cells assessed as cell growth inhibition incubated for 48 hrs by SRB method; summary of the method: as §1
HT-29 = test: Anticancer activity against human HT29 cells assessed as cell growth inhibition incubated for 48 hrs by SRB method; summary of the method: as §1
KM12 = test: Anticancer activity against human KM12 cells assessed as cell growth inhibition incubated for 48 hrs by SRB method; summary of the method: as §1
SW-620 = test: Anticancer activity against human SW-620 cells assessed as cell growth inhibition incubated for 48 hrs by SRB method
SF-268 = test: Anticancer activity against human SF-268 cells assessed as cell growth inhibition incubated for 48 hrs by SRB method; summary of the method: as §1
SF-295 = test: Anticancer activity against human SF-295 cells assessed as cell growth inhibition incubated for 48 hrs by SRB method; summary of the method: as §1
SF-539 = test: Anticancer activity against human SF-539 cells assessed as cell growth inhibition incubated for 48 hrs by SRB method
SNB-19 = test: Anticancer activity against human SNB-19 cells assessed as cell growth inhibition incubated for 48 hrs by SRB method; summary of the method: as §1
SNB-75 = test: Anticancer activity against human SNB-75 cells assessed as cell growth inhibition incubated for 48 hrs by SRB method
U-251 = test: Anticancer activity against human U-251 cells assessed as cell growth inhibition incubated for 48 hrs by SRB method
Summary of the method: (§2)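 NCI-60 panel, SRB assay. Cells grown in RPMI 1640 with 5% FBS and 2 mM L-glutamine, seeded at 5,000–40,000 cells/well depending on doubling time, and preincubated 24 h at 37 °C with 5% CO2. Time-zero plates were TCA-fixed. Compounds came from DMSO stocks and were tested at 100 μM, 10 μM, 1 μM, 0.1 μM and 10 nM for 48 h. Cells were fixed with cold TCA and stained with 0.4% SRB, and the dye was solubilized in 10 mM Tris base with A515 read.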

LOX IMVI = test: Anticancer activity against human LOX IMVI cells assessed as cell growth inhibition incubated for 48 hrs by SRB method
Malme-3M = test: Anticancer activity against human MALME-3M cells assessed as cell growth inhibition incubated for 48 hrs by SRB method
M14 = test: Anticancer activity against human M14 cells assessed as cell growth inhibition incubated for 48 hrs by SRB method; summary of the method: as §1
MDA-MB-435 = test: Anticancer activity against human MDA-MB-435 cells assessed as cell growth inhibition incubated for 48 hrs by SRB method; summary of the method: as §1
OVCAR-5 = test: Anticancer activity against human OVCAR-5 cells assessed as cell growth inhibition incubated for 48 hrs by SRB method
OVCAR-8 = test: Anticancer activity against human OVCAR-8 cells assessed as cell growth inhibition incubated for 48 hrs by SRB method; summary of the method: as §1
786-0 = test: Anticancer activity against human 786-0 cells assessed as cell growth inhibition incubated for 48 hrs by SRB method; summary of the method: as §1
RXF 393 = test: Anticancer activity against human RXF 393 cells assessed as cell growth inhibition incubated for 48 hrs by SRB method; summary of the method: as §1
PC-3 = test: Anticancer activity against human PC-3 cells assessed as cell growth inhibition incubated for 48 hrs by SRB method; summary of the method: as §1
[1] = Anticancer activity against human HS 578T cells assessed as cell growth inhibition incubated for 48 hrs by SRB method
MDA-MB-468 = test: Anticancer activity against human MDA-MB-468 cells assessed as cell growth inhibition incubated for 48 hrs by SRB method; summary of the method: as §1
SK-MEL-28 = test: Anticancer activity against human SK-MEL-28 cells assessed as cell growth inhibition incubated for 48 hrs by SRB method; summary of the method: as §1
UACC-257 = test: Anticancer activity against human UACC-257 assessed as cell growth inhibition incubated for 48 hrs by SRB method; summary of the method: as §2
UACC-62 = test: Anticancer activity against human UACC-62 cells assessed as cell growth inhibition incubated for 48 hrs by SRB method; summary of the method: as §2
IGROV-1 = test: Anticancer activity against human IGROV-1 cells assessed as cell growth inhibition incubated for 48 hrs by SRB method; summary of the method: as §1
OVCAR-4 = test: Anticancer activity against human OVCAR-4 cells assessed as cell growth inhibition incubated for 48 hrs by SRB method
NCI/ADR-RES = test: Anticancer activity against human NCI/ADR-RES cells assessed as cell growth inhibition incubated for 48 hrs by SRB method; summary of the method: as §1
A498 = test: Anticancer activity against human A498 cells assessed as cell growth inhibition incubated for 48 hrs by SRB method; summary of the method: as §1
ACHN = test: Anticancer activity against human ACHN cells assessed as cell growth inhibition incubated for 48 hrs by SRB method; summary of the method: as §1
CAKI-1 = test: Anticancer activity against human CAKI-1 cells assessed as cell growth inhibition incubated for 48 hrs by SRB method; summary of the method: as §1
TK-10 = test: Anticancer activity against human TK-10 cells assessed as cell growth inhibition incubated for 48 hrs by SRB method; summary of the method: as §2
UO-31 = test: Anticancer activity against human UO-31 cells assessed as cell growth inhibition incubated for 48 hrs by SRB method
Summary of the method: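 NCI-60 panel, SRB assay. Time-zero plates were TCA-fixed. Compounds came from DMSO stocks and were tested at 100 μM, 10 μM, 1 μM, 0.1 μM and 10 nM for 48 h. Cells were fixed with cold TCA and stained with 0.4% SRB, and the dye was solubilized in 10 mM Tris base with A515 read.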

DU-145 = test: Anticancer activity against human DU-145 cells assessed as cell growth inhibition incubated for 48 hrs by SRB method; summary of the method: as §1
MCF7 = test: Anticancer activity against human MCF7 cells assessed as cell growth inhibition incubated for 48 hrs by SRB method; summary of the method: as §1
MDA-MB-231 = test: Anticancer activity against human MDA-MB-231 cells assessed as cell growth inhibition incubated for 48 hrs by SRB method; summary of the method: as §1
BT-549 = test: Anticancer activity against human BT-549 cells assessed as cell growth inhibition incubated for 48 hrs by SRB method; summary of the method: as §1
T47D = test: Anticancer activity against human T47D cells assessed as cell growth inhibition incubated for 48 hrs by SRB method; summary of the method: as §1

C=C1C(=O)O[C@H]2[C@H]1CC/C(COC(=O)NCCc1ccc(Br)cc1)=C\CC[C@@]1(C)O[C@@H]21
GI50 (CCRF-CEM): 270 nM | GI50 (RPMI-8226): 620 nM | GI50 (SR): 430 nM | GI50 (A549): 2590 nM | GI50 (EKVX): 1540 nM | GI50 (HOP-62): 1990 nM | GI50 (MOLT-4): 1690 nM | GI50 (HOP-92): 1280 nM | GI50 (K562): 530 nM | GI50 (HL-60(TB)): 1060 nM | GI50 (NCI-H226): 1720 nM | GI50 (NCI-H23): 1720 nM | GI50 (NCI-H460): 2060 nM | GI50 (NCI-H522): 1160 nM | GI50 (COLO 205): 1820 nM | GI50 (HCC 2998): 1710 nM | GI50 (HCT-116): 470 nM | GI50 (HCT-15): 1010 nM | GI50 (HT-29): 1320 nM | GI50 (KM12): 1950 nM | GI50 (SW-620): 710 nM | GI50 (SF-268): 1560 nM | GI50 (SF-295): 3810 nM | GI50 (SF-539): 1460 nM | GI50 (SNB-19): 1390 nM | GI50 (SNB-75): 1200 nM | GI50 (U-251): 1400 nM | GI50 (LOX IMVI): 1180 nM | GI50 (Malme-3M): 2090 nM | GI50 (M14): 1260 nM | GI50 (MDA-MB-435): 1580 nM | GI50 (OVCAR-5): 980 nM | GI50 (OVCAR-8): 1560 nM | GI50 (786-0): 1490 nM | GI50 (RXF 393): 1320 nM | GI50 (PC-3): 1730 nM | GI50 [1]: 410 nM | GI50 (MDA-MB-468): 840 nM

C=C1C(=O)O[C@H]2[C@H]1CC/C(COC(=O)NCCc1cccc(OC)c1)=C\CC[C@@]1(C)O[C@@H]21
GI50 (CCRF-CEM): 340 nM | GI50 (RPMI-8226): 910 nM | GI50 (SR): 510 nM | GI50 (A549): 7280 nM | GI50 (EKVX): 1780 nM | GI50 (HOP-62): 4390 nM | GI50 (MOLT-4): 2090 nM | GI50 (HOP-92): 1840 nM | GI50 (K562): 610 nM | GI50 (HL-60(TB)): 1360 nM | GI50 (NCI-H226): 1570 nM | GI50 (NCI-H23): 1860 nM | GI50 (NCI-H460): 3940 nM | GI50 (NCI-H522): 1020 nM | GI50 (COLO 205): 1550 nM | GI50 (HCC 2998): 1680 nM | GI50 (HCT-116): 710 nM | GI50 (HCT-15): 1020 nM | GI50 (HT-29): 1140 nM | GI50 (KM12): 4270 nM | GI50 (SW-620): 520 nM | GI50 (SF-268): 1780 nM | GI50 (SF-295): 7260 nM | GI50 (SF-539): 1490 nM | GI50 (SNB-19): 1430 nM | GI50 (SNB-75): 1470 nM | GI50 (LOX IMVI): 1340 nM | GI50 (Malme-3M): 1840 nM | GI50 (M14): 1290 nM | GI50 (MDA-MB-435): 1580 nM | GI50 (SK-MEL-28): 1730 nM | GI50 (UACC-257): 1990 nM | GI50 (UACC-62): 6230 nM | GI50 (IGROV-1): 1530 nM | GI50 (OVCAR-4): 1260 nM | GI50 (OVCAR-5): 990 nM | GI50 (OVCAR-8): 1780 nM | GI50 (NCI/ADR-RES): 2250 nM | GI50 (786-0): 2260 nM | GI50 (A498): 2950 nM | GI50 (ACHN): 1370 nM | GI50 (CAKI-1): 2350 nM | GI50 (RXF 393): 1120 nM | GI50 (TK-10): 1190 nM | GI50 (UO-31): 670 nM | GI50 (PC-3): 1610 nM | GI50 (DU-145): 1390 nM | GI50 (MCF7): 2300 nM | GI50 (MDA-MB-231): 890 nM | GI50 [1]: 490 nM | GI50 (BT-549): 1560 nM | GI50 (T47D): 3430 nM | GI50 (MDA-MB-468): 850 nM

C=C1C(=O)O[C@@H]2C3O[C@]3(C)CC/C=C(\C)CC[C@@H]12 (some centres undefined)
GI50 (HCT-116): 10000 nM | GI50 (UACC-62): 3480 nM | GI50 (TK-10): 10000 nM
